Results taken from ChEMBL document CHEMBL3808321, “LAT-1 activity of meta-substituted phenylalanine and tyrosine analogs” (Bioorg Med Chem Lett, 2016).

Tests used:
[1] = target: T1, Large neutral amino acids transporter small subunit 1 (Homo sapiens, UniProt Q01650); assay: Substrate activity at human LAT1 expressed in HEK cells assessed as efflux rate of [3H]-gabapentin at 200 uM after 5 to 180 secs by scintillation counting based trans-stimulation assay; assay type: cell-based; details: HEK293
T1 sequence (Q01650 whole entry): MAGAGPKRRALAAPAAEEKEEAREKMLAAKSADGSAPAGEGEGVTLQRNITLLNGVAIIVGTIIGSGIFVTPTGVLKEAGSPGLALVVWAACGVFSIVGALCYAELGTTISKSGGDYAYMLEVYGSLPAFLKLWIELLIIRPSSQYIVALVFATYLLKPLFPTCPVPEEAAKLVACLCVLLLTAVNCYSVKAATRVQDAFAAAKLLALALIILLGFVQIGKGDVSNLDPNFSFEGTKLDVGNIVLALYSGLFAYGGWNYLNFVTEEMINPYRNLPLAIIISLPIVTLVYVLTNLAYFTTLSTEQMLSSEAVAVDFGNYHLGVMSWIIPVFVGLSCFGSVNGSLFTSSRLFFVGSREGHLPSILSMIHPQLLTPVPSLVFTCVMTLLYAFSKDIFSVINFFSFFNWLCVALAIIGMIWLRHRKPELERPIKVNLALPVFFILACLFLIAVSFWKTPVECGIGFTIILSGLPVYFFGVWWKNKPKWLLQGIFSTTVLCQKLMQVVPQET
Procedure, shortened: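 HEK-hLAT1 cells were preloaded with [3H]-gabapentin, then incubated with test agent at 200 μM. Efflux rate (fmol/min) was compared with efflux in the agent's absence and with L-leucine and L-arginine as positive and negative controls and L-phenylalanine and L-tyrosine as parent amino acids. Mean of at least three experiments.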

[2] = target: T1, Large neutral amino acids transporter small subunit 1; assay: Inhibition of human LAT1 expressed in HEK cells assessed as reduction in uptake of [3H]-gabapentin at 200 uM after 3 mins by scintillation counting based cis-inhibition assay; assay type: cell-based; details: HEK293
Procedure, shortened: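 HEK cells stably transfected with human LAT-1 cDNA. Test agent at 200 μM competed with [3H]-gabapentin for cellular uptake. Results are % inhibition relative to background signal without inhibitor, with mean of at least three experiments.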

[3] = target: T1, Large neutral amino acids transporter small subunit 1; assay: Inhibition of human LAT1 expressed in HEK cells assessed as reduction in uptake of [3H]-gabapentin after 3 mins by scintillation counting based cis-inhibition assay; assay type: cell-based, HEK293

SMILES | Activity [1] [fmol/min] | inhibition [2] [%] | IC50 [3] [µM]
CC(C)(C)c1cc(C[C@H](N)C(=O)O)ccc1O | 1.5 | 81 | 
N[C@@H](Cc1cccc(Cl)c1)C(=O)O | 2.6 | 84 | 
N=C(N)NCCC[C@H](N)C(=O)O | 0.8 | 49 | 
N[C@@H](Cc1ccc(O)c(Cc2ccccc2)c1)C(=O)O | 1.3 | 96 | 9.1
N[C@@H](Cc1ccc(O)c(Br)c1)C(=O)O | 1.8 | 86 | 
N[C@@H](Cc1cccc(I)c1)C(=O)O | 1.9 | 91 | 
N[C@@H](Cc1cccc(-c2ccccc2)c1)C(=O)O | 0.8 | 98 | 6.6
N[C@@H](Cc1ccc(O)c(F)c1)C(=O)O | 3 | 63 | 
N[C@@H](Cc1ccc(O)cc1)C(=O)O | 2.1 | 68 | 
CCc1cc(C[C@H](N)C(=O)O)ccc1O | 2.4 | 68 | 
CC(C)c1cc(C[C@H](N)C(=O)O)ccc1O | 2.8 | 80 | 
CC(C)C[C@H](N)C(=O)O | 3.5 | 78 | 
CC(C)c1cccc(C[C@H](N)C(=O)O)c1 | 1.7 | 91 | 
N[C@@H](Cc1cccc(F)c1)C(=O)O | 2.3 | 79 | 
Cc1cc(C[C@H](N)C(=O)O)ccc1O | 3.3 | 56 | 
CC(C)(C)c1cccc(C[C@H](N)C(=O)O)c1 | 1.5 | 87 | 
COc1ccc(C[C@H](N)C(=O)O)cc1C | 2.9 | 75 | 
N[C@@H](Cc1ccc(O)c(Cl)c1)C(=O)O | 2.7 | 63 | 
N[C@@H](Cc1ccc(O)c(I)c1)C(=O)O | 2.4 | 77 | 
Cc1ccc(C[C@H](N)C(=O)O)cc1 | 2.7 | 86 | 
N[C@@H](Cc1cccc(Cc2ccccc2)c1)C(=O)O | 0.8 | 98 | 7.3
N[C@@H](Cc1cccc(Br)c1)C(=O)O | 3 | 86 | 
CCc1cccc(C[C@H](N)C(=O)O)c1 | 3.1 | 77 | 
N[C@@H](Cc1ccccc1)C(=O)O | 3.6 | 85 | 
N[C@@H](Cc1ccc(O)c(-c2ccccc2)c1)C(=O)O | 1.2 | 83 | 
